Measured values as given in ChEMBL document CHEMBL1811814, “Synthesis and evaluation of indole, pyrazole, chromone and pyrimidine based conjugates for tumor growth inhibitory activities--development of highly efficacious cytotoxic agents” (Eur J Med Chem, 2010).

Legend:
Assay type in all cases: functional
Set-up in all cases: scale not given: the % may be the effect or the level left
CCRF-CEM = test: Growth inhibition of human CCRF-CEM cells assessed tumor cell growth at 10^-5 M
Summary of the method: (§1)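 NCI 60-human-tumor-cell-line panel screen. Each compound was tested at a single concentration of 10^-5 M, and percent growth of tumor cells was recorded for each cell line. Growth inhibition was expressed from these percent-growth values.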

HL-60(TB) = test: Growth inhibition of human HL-60(TB) cells assessed tumor cell growth at 10^-5 M
Summary of the method: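 HL-60(TB), part of the 60-line panel, tested at a single concentration of 10^-5 M. The read-out is percent tumor cell growth relative to untreated growth.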

K562 = test: Growth inhibition of human K562 cells assessed tumor cell growth at 10^-5 M; summary of the method: as §1
MOLT-4 = test: Growth inhibition of human MOLT4 cells assessed tumor cell growth at 10^-5 M; summary of the method: as §1
[1] = Growth inhibition of human […] cells assessed tumor cell growth at 10^-5 M; summary of the method: as §1
SR = test: Growth inhibition of human SR cells assessed tumor cell growth at 10^-5 M
Summary of the method: (§2)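 Single-dose screen at 10^-5 M across the 60 human tumor cell line panel, run to NCI standards. The value is the percent growth of each cell line in the presence of compound. Compounds active at this dose moved on to five-concentration testing (10^-4 to 10^-8 M).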

A549 = test: Growth inhibition of human A549 cells assessed tumor cell growth at 10^-5 M; summary of the method: as §1
EKVX = test: Growth inhibition of human EKVX cells assessed tumor cell growth at 10^-5 M; summary of the method: as §1
HOP-62 = test: Growth inhibition of human HOP62 cells assessed tumor cell growth at 10^-5 M; summary of the method: as §1
HOP-92 = test: Growth inhibition of human HOP92 cells assessed tumor cell growth at 10^-5 M; summary of the method: as §1
NCI-H226 = test: Growth inhibition of human NCI-H226 cells assessed tumor cell growth at 10^-5 M; summary of the method: as §1
NCI-H23 = test: Growth inhibition of human NCI-H23 cells assessed tumor cell growth at 10^-5 M; summary of the method: as §1
NCI-H322M = test: Growth inhibition of human NCI-H322M cells assessed tumor cell growth at 10^-5 M; summary of the method: as §1
NCI-H460 = test: Growth inhibition of human NCI-H460 cells assessed tumor cell growth at 10^-5 M; summary of the method: as §1
COLO 205 = test: Growth inhibition of human COLO205 cells assessed tumor cell growth at 10^-5 M; summary of the method: as §1
HCC 2998 = test: Growth inhibition of human HCC2998 cells assessed tumor cell growth at 10^-5 M; summary of the method: as §1
HCT-116 = test: Growth inhibition of human HCT116 cells assessed tumor cell growth at 10^-5 M; summary of the method: as §1
HCT-15 = test: Growth inhibition of human HCT15 cells assessed tumor cell growth at 10^-5 M; summary of the method: as §1
HT-29 = test: Growth inhibition of human HT-29 cells assessed tumor cell growth at 10^-5 M; summary of the method: as §1
KM12 = test: Growth inhibition of human KM12 cells assessed tumor cell growth at 10^-5 M; summary of the method: as §1
SW-620 = test: Growth inhibition of human SW620 cells assessed tumor cell growth at 10^-5 M; summary of the method: as §2
SF-268 = test: Growth inhibition of human SF268 cells assessed tumor cell growth at 10^-5 M; summary of the method: as §1
SF-295 = test: Growth inhibition of human SF295 cells assessed tumor cell growth at 10^-5 M; summary of the method: as §1
SF-539 = test: Growth inhibition of human SF539 cells assessed tumor cell growth at 10^-5 M; summary of the method: as §1
SNB-19 = test: Growth inhibition of human SNB19 cells assessed tumor cell growth at 10^-5 M; summary of the method: as §2
SNB-75 = test: Growth inhibition of human SNB75 cells assessed tumor cell growth at 10^-5 M; summary of the method: as §2
U-251 = test: Growth inhibition of human U251 cells assessed tumor cell growth at 10^-5 M; summary of the method: as §2
LOX IMVI = test: Growth inhibition of human LOXIMVI cells assessed tumor cell growth at 10^-5 M; summary of the method: as §1
Malme-3M = test: Growth inhibition of human MALME-3M cells assessed tumor cell growth at 10^-5 M; summary of the method: as §1
M14 = test: Growth inhibition of human M14 cells assessed tumor cell growth at 10^-5 M; summary of the method: as §1
MDA-MB-435 = test: Growth inhibition of human MDA-MB-435 cells assessed tumor cell growth at 10^-5 M; summary of the method: as §1
SK-MEL-2 = test: Growth inhibition of human SK-MEL-2 cells assessed tumor cell growth at 10^-5 M; summary of the method: as §1
SK-MEL-28 = test: Growth inhibition of human SK-MEL-28 cells assessed tumor cell growth at 10^-5 M; summary of the method: as §1
SK-MEL-5 = test: Growth inhibition of human SK-MEL-5 cells assessed tumor cell growth at 10^-5 M; summary of the method: as §1
UACC-257 = test: Growth inhibition of human UACC257 cells assessed tumor cell growth at 10^-5 M; summary of the method: as §2
UACC-62 = test: Growth inhibition of human UACC62 cells assessed tumor cell growth at 10^-5 M; summary of the method: as §2
IGROV-1 = test: Growth inhibition of human IGROV1 cells assessed tumor cell growth at 10^-5 M; summary of the method: as §1
OVCAR-3 = test: Growth inhibition of human OVCAR3 cells assessed tumor cell growth at 10^-5 M; summary of the method: as §1
OVCAR-4 = test: Growth inhibition of human OVCAR4 cells assessed tumor cell growth at 10^-5 M; summary of the method: as §1
OVCAR-5 = test: Growth inhibition of human OVCAR5 cells assessed tumor cell growth at 10^-5 M; summary of the method: as §1
OVCAR-8 = test: Growth inhibition of human OVCAR8 cells assessed tumor cell growth at 10^-5 M; summary of the method: as §1
NCI/ADR-RES = test: Growth inhibition of human NCI/ADR-RES cells assessed tumor cell growth at 10^-5 M; summary of the method: as §1
SK-OV-3 = test: Growth inhibition of human SKOV3 cells assessed tumor cell growth at 10^-5 M; summary of the method: as §1
786-0 = test: Growth inhibition of human 786-0 cells assessed tumor cell growth at 10^-5 M; summary of the method: as §1
A498 = test: Growth inhibition of human A498 cells assessed tumor cell growth at 10^-5 M; summary of the method: as §1
ACHN = test: Growth inhibition of human ACHN cells assessed tumor cell growth at 10^-5 M; summary of the method: as §1
CAKI-1 = test: Growth inhibition of human Caki1 cells assessed tumor cell growth at 10^-5 M; summary of the method: as §1
RXF 393 = test: Growth inhibition of human RXF393 cells assessed tumor cell growth at 10^-5 M; summary of the method: as §1
SN12C = test: Growth inhibition of human SN12C cells assessed tumor cell growth at 10^-5 M; summary of the method: as §1
UO-31 = test: Growth inhibition of human UO31 cells assessed tumor cell growth at 10^-5 M; summary of the method: as §2
PC-3 = test: Growth inhibition of human PC3 cells assessed tumor cell growth at 10^-5 M; summary of the method: as §1
DU-145 = test: Growth inhibition of human DU145 cells assessed tumor cell growth at 10^-5 M; summary of the method: as §1
MCF7 = test: Growth inhibition of human MCF7 cells assessed tumor cell growth at 10^-5 M; summary of the method: as §1
MDA-MB-231 = test: Growth inhibition of human MDA-MB-231 cells assessed tumor cell growth at 10^-5 M; summary of the method: as §1
[2] = Growth inhibition of human Hs 578T cells assessed tumor cell growth at 10^-5 M; summary of the method: as §1
BT-549 = test: Growth inhibition of human BT549 cells assessed tumor cell growth at 10^-5 M; summary of the method: as §1
T47D = test: Growth inhibition of human T47D cells assessed tumor cell growth at 10^-5 M; summary of the method: as §2
MDA-MB-468 = test: Growth inhibition of human MDA-MB-468 cells assessed tumor cell growth at 10^-5 M; summary of the method: as §1
NCI-H522 = test: Growth inhibition of human NCI-H522 cells assessed tumor cell growth at 10^-5 M; summary of the method: as §1
TK-10 = test: Growth inhibition of human TK10 cells assessed tumor cell growth at 10^-5 M; summary of the method: as §2

## CC1=NN(c2cccc(Cl)c2)C(=O)/C1=C\c1coc2ccccc2c1=O
CCRF-CEM
  Activity: 97.52%
HL-60(TB)
  Activity: 106.16%
K562
  Activity: 109.12%
MOLT-4
  Activity: 102.14%
[1]
  Activity: 72.35%
SR
  Activity: 96.27%
A549
  Activity: 102.67%
EKVX
  Activity: 110.36%
HOP-62
  Activity: 110.49%
HOP-92
  Activity: 91.19%
NCI-H226
  Activity: 93.17%
NCI-H23
  Activity: 88.35%
NCI-H322M
  Activity: 121.02%
NCI-H460
  Activity: 112.85%
COLO 205
  Activity: 138.42%
HCC 2998
  Activity: 94.86%
HCT-116
  Activity: 106.06%
HCT-15
  Activity: 92.73%
HT-29
  Activity: 114.92%
KM12
  Activity: 113.31%
SW-620
  Activity: 98.74%
SF-268
  Activity: 101.34%
SF-295
  Activity: 127.24%
SF-539
  Activity: 95.06%
SNB-19
  Activity: 102.59%
SNB-75
  Activity: 94.9%
U-251
  Activity: 97.41%
LOX IMVI
  Activity: 92.97%
Malme-3M
  Activity: 107.7%
M14
  Activity: 63.48%
MDA-MB-435
  Activity: 110.64%
SK-MEL-2
  Activity: 96.49%
SK-MEL-28
  Activity: 109.94%
SK-MEL-5
  Activity: 109.62%
UACC-257
  Activity: 98.36%
UACC-62
  Activity: 92.44%
IGROV-1
  Activity: 105.92%
OVCAR-3
  Activity: 123.01%
OVCAR-4
  Activity: 99.9%
OVCAR-5
  Activity: 93.56%
OVCAR-8
  Activity: 99.11%
NCI/ADR-RES
  Activity: 87.3%
SK-OV-3
  Activity: 103.95%
786-0
  Activity: 77.33%
A498
  Activity: 114.05%
ACHN
  Activity: 96.23%
CAKI-1
  Activity: 96.64%
RXF 393
  Activity: 96.69%
SN12C
  Activity: 100.25%
UO-31
  Activity: 82.13%
PC-3
  Activity: 108.19%
DU-145
  Activity: 115.23%
MCF7
  Activity: 86.4%
MDA-MB-231
  Activity: 98.59%
[2]
  Activity: 96.45%
BT-549
  Activity: 98.21%
T47D
  Activity: 92.99%
MDA-MB-468
  Activity: 106.03%

## O=C1/C(=C\c2cn(C(=O)c3ccccc3)c3ccccc23)c2ccccc2N1c1c(Cl)cccc1Cl
CCRF-CEM
  Activity: 111.2%
HL-60(TB)
  Activity: 102.5%
K562
  Activity: 114.6%
MOLT-4
  Activity: 89.6%
[1]
  Activity: 100.6%
SR
  Activity: 99.5%
A549
  Activity: 110%
EKVX
  Activity: 97.7%
HOP-62
  Activity: 94.2%
HOP-92
  Activity: 79.8%
NCI-H226
  Activity: 94.8%
NCI-H23
  Activity: 97.2%
NCI-H322M
  Activity: 111.9%
NCI-H460
  Activity: 111.1%
NCI-H522
  Activity: 90.9%
COLO 205
  Activity: 122.5%
HCC 2998
  Activity: 101.6%
HCT-116
  Activity: 94%
HCT-15
  Activity: 66.3%
HT-29
  Activity: 103.4%
KM12
  Activity: 111.3%
SW-620
  Activity: 104.6%
SF-268
  Activity: 99.9%
SF-295
  Activity: 126.6%
SF-539
  Activity: 104%
SNB-75
  Activity: 82.2%
U-251
  Activity: 88.4%
LOX IMVI
  Activity: 97.6%
Malme-3M
  Activity: 106%
M14
  Activity: 104.2%
MDA-MB-435
  Activity: 115.5%
SK-MEL-2
  Activity: 102.9%
SK-MEL-28
  Activity: 113.4%
SK-MEL-5
  Activity: 107.1%
UACC-257
  Activity: 123.3%
UACC-62
  Activity: 95.4%
IGROV-1
  Activity: 99.2%
OVCAR-3
  Activity: 116.1%
OVCAR-4
  Activity: 99.5%
OVCAR-5
  Activity: 94.2%
OVCAR-8
  Activity: 113.1%
NCI/ADR-RES
  Activity: 99.7%
SK-OV-3
  Activity: 111.6%
786-0
  Activity: 90.7%
A498
  Activity: 102.8%
ACHN
  Activity: 97.6%
CAKI-1
  Activity: 86.4%
RXF 393
  Activity: 150.7%
SN12C
  Activity: 89.5%
TK-10
  Activity: 118.8%
UO-31
  Activity: 76.9%
PC-3
  Activity: 71.8%
DU-145
  Activity: 119.5%
MCF7
  Activity: 95.7%
MDA-MB-231
  Activity: 103.3%
[2]
  Activity: 107.3%
BT-549
  Activity: 106.5%
T47D
  Activity: 92.4%
MDA-MB-468
  Activity: 97.7%
